From ChEMBL document CHEMBL4261600 (Eur J Med Chem, 2018)
The source made the active and inactive calls.

What was measured:
[1] = target: Cyclin-dependent kinase 7 (Homo sapiens) (UniProt P50613); assay: Inhibition of CDK7 in human MV4-11 cells assessed as decrease in RNA polymerase 2 phosphorylation at Ser 5 residues up to 3 uM after 2 hrs by immunoblotting analysis; type: cell-based
MV4-11 [2] = assay: Induction of apoptosis in human MV4-11 cells assessed as decrease in BCL-2 level up to 3 uM after 2 hrs by immunoblotting analysis; type: functional, cell-based
[3] = tested on: ALK tyrosine kinase receptor (Homo sapiens), Q9UM73 [C1156Y]; assay: Binding affinity to wild-type human partial length ALK C1156Y mutant (I1088 to E1409 residues) expressed in mammalian expression system assessed as remaining unbound target protein level at 1000 nM by Kinomescan method relative to control
In short: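 Profiled in a KINOMEscan binding panel with the inhibitor at a single concentration of 1 μM. Binding to each kinase was read out as percent of control, relative to a DMSO control. Strong binders were defined as those with a percent control value below 1.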

[4] = target: Cyclin-dependent kinase 9 (Homo sapiens, UniProt P50750); assay: Binding affinity to wild-type human full length CDK9 (M1 to F372 residues) expressed in bacterial expression system assessed as remaining unbound target protein level at 1000 nM by Kinomescan method relative to control
In short: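 KINOMEscan competition binding panel run at 1 μM inhibitor; binding reported as percent of DMSO control (remaining target bound versus vehicle).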

[5] = target: Serine/threonine-protein kinase DCLK2 (Homo sapiens) (UniProt Q8N568); assay: Binding affinity to wild-type human partial length DCAMKL2 (K273 to V664 residues) expressed in bacterial expression system assessed as remaining unbound target protein level at 1000 nM by Kinomescan method relative to control
[6] = target: Ephrin type-A receptor 5 (Homo sapiens) (UniProt P54756); assay: Binding affinity to wild-type human partial length EPHA5 (T627 to V930 residues) expressed in bacterial expression system assessed as remaining unbound target protein level at 1000 nM by Kinomescan method relative to control
[7] = target: LIM domain kinase 2 (Homo sapiens) (UniProt P53671); assay: Binding affinity to wild-type human full length LIMK2 (M1 to P638 residues) expressed in bacterial expression system assessed as remaining unbound target protein level at 1000 nM by Kinomescan method relative to control
In short: (§1)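 Single-point competition binding screen across a panel of 468 kinases and mutants, with the inhibitor at 1 μM. Binding is read out as percent of a DMSO control, and targets below 1 percent control were classed as strong binders.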

[8] = target: Dual specificity mitogen-activated protein kinase kinase 6 (Homo sapiens) (UniProt P52564); assay: Binding affinity to wild-type human partial length MEK6 (K36 to D334 residues) expressed in bacterial expression system assessed as remaining unbound target protein level at 1000 nM by Kinomescan method relative to control
In short: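 KINOMEscan binding panel of 468 kinases/mutants. Inhibitor was tested at a single concentration of 1 μM. Binding is reported as percent of control, defined relative to a DMSO control.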

[9] = target: Serine/threonine-protein kinase MRCK alpha (Homo sapiens) (UniProt Q5VT25); assay: Binding affinity to wild-type human partial length MRCKA (L57 to V418 residues) expressed in bacterial expression system assessed as remaining unbound target protein level at 1000 nM by Kinomescan method relative to control
[10] = target: Serine/threonine-protein kinase 4 (Homo sapiens) (UniProt Q13043); assay: Binding affinity to wild-type human full length MST1 (M1 to F487 residues) expressed in bacterial expression system assessed as remaining unbound target protein level at 1000 nM by Kinomescan method relative to control
In short: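 KINOMEscan competition binding profile across a panel of 468 kinases and mutants, with the inhibitor tested at a single concentration of 1 μM. Binding is reported as percent of control, meaning signal relative to a DMSO control.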

[11] = target: Serine/threonine-protein kinase Nek3 (Homo sapiens) (UniProt P51956); assay: Binding affinity to wild-type human full length NEK3 (M1 to R506 residues) expressed in mammalian expression system assessed as remaining unbound target protein level at 1000 nM by Kinomescan method relative to control; in short: as §1
[12] = target: Serine/threonine-protein kinase NIM1 (Homo sapiens) (UniProt Q8IY84); assay: Binding affinity to wild-type human partial length NIM1 (Q44 to N355 residues) expressed in mammalian expression system assessed as remaining unbound target protein level at 1000 nM by Kinomescan method relative to control
[13] = target: 1-phosphatidylinositol 3-phosphate 5-kinase (Homo sapiens) (UniProt Q9Y2I7); assay: Binding affinity to wild-type human partial length PIKFYVE (F1512 to C2098 residues) expressed in mammalian expression system assessed as remaining unbound target protein level at 1000 nM by Kinomescan method relative to control
[14] = target: Phosphatidylinositol 5-phosphate 4-kinase type-2 gamma (Homo sapiens) (UniProt Q8TBX8); assay: Binding affinity to wild-type human partial length PIP5K2C (M1 to A421 residues) expressed in mammalian expression system assessed as remaining unbound target protein level at 1000 nM by Kinomescan method relative to control
[15] = target: cAMP-dependent protein kinase catalytic subunit PRKX (Homo sapiens) (UniProt P51817); assay: Binding affinity to wild-type human partial length PRKX (M1 to F358 residues) expressed in bacterial expression system assessed as remaining unbound target protein level at 1000 nM by Kinomescan method relative to control
[16] = target: Serine/threonine-protein kinase TAO2 (Homo sapiens) (UniProt Q9UL54); assay: Binding affinity to wild-type human partial length TAOK2 (M1 to A320 residues) expressed in mammalian expression system assessed as remaining unbound target protein level at 1000 nM by Kinomescan method relative to control
[17] = target: Serine/threonine-protein kinase 25 (Homo sapiens) (UniProt O00506); assay: Binding affinity to wild-type human partial length YSK1 (V14 to H295 residues) expressed in bacterial expression system assessed as remaining unbound target protein level at 1000 nM by Kinomescan method relative to control
[18] = target: Mitogen-activated protein kinase kinase kinase 19 (Homo sapiens) (UniProt Q56UN5); assay: Binding affinity to wild-type human partial length YSK4 (T1019 to H1328 residues) expressed in mammalian expression system assessed as remaining unbound target protein level at 1000 nM by Kinomescan method relative to control
Homo sapiens = organism: Homo sapiens; assay: Selectivity ratio of IC50 for recombinant full length His-tagged human CDK2/CyclinA to IC50 for recombinant full length His-tagged human CDK9/CyclinT1
MV4-11 [19] = assay: Cell cycle arrest in human MV4-11 cells increase in accumulation at G0/G1 phase at 0.01 to 0.03 uM after 24 hrs by propidium iodide/RNase staining based flow cytometric analysis

Chain of cAMP-dependent protein kinase catalytic subunit PRKX (Homo sapiens) (P51817 whole entry, the tested form may be a part): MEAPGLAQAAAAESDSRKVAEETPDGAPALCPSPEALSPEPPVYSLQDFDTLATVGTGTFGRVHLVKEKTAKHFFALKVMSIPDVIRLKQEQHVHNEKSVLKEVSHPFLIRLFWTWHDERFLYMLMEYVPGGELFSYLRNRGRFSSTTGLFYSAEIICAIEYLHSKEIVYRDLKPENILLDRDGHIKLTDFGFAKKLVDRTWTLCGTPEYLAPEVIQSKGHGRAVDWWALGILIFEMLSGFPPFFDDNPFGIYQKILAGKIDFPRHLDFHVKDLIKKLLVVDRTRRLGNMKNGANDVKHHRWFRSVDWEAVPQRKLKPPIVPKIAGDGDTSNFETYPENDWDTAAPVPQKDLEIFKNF
Chain of Serine/threonine-protein kinase NIM1 (Homo sapiens) (Q8IY84 whole entry, the tested form may be a part): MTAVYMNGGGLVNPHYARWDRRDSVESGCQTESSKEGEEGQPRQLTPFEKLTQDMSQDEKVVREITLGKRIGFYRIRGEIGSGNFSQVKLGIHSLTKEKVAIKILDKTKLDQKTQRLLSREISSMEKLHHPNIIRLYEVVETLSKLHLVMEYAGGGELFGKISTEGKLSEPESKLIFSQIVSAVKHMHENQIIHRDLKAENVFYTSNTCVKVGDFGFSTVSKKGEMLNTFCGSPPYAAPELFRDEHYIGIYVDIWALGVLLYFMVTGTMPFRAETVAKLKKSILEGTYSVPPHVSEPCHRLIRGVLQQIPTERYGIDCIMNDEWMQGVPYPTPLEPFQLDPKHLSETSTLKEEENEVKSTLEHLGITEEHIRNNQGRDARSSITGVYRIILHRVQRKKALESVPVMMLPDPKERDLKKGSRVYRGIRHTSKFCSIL
Chain of Dual specificity mitogen-activated protein kinase kinase 6 (Homo sapiens) (P52564 whole entry, the tested form may be a part): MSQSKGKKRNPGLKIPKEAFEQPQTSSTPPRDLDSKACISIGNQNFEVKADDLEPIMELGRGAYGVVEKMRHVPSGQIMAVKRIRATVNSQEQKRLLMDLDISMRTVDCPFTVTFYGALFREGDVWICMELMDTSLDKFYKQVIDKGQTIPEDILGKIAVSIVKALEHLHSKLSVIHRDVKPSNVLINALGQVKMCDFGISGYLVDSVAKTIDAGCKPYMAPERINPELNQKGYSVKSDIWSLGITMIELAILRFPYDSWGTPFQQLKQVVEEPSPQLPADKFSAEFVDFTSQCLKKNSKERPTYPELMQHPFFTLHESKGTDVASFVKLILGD
Chain of LIM domain kinase 2 (Homo sapiens) (P53671 whole entry, looked up, the tested form may be a part): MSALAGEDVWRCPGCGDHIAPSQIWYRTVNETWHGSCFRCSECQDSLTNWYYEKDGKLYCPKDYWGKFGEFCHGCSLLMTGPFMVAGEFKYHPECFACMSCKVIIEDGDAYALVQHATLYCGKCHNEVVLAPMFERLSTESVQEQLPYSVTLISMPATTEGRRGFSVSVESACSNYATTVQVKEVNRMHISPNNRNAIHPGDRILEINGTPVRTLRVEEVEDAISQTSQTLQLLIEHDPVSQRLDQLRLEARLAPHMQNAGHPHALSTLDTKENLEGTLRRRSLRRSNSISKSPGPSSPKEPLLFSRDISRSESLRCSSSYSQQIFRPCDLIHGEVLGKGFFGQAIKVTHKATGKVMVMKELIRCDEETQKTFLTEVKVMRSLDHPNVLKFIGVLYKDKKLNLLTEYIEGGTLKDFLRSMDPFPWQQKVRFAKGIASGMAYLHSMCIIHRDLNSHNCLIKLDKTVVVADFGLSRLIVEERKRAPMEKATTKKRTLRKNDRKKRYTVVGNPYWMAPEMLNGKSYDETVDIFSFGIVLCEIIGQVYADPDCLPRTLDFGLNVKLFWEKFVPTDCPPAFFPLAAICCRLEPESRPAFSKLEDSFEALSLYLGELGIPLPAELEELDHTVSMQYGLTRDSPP
Chain of Serine/threonine-protein kinase 25 (Homo sapiens) (O00506 whole entry, looked up, the tested form may be a part): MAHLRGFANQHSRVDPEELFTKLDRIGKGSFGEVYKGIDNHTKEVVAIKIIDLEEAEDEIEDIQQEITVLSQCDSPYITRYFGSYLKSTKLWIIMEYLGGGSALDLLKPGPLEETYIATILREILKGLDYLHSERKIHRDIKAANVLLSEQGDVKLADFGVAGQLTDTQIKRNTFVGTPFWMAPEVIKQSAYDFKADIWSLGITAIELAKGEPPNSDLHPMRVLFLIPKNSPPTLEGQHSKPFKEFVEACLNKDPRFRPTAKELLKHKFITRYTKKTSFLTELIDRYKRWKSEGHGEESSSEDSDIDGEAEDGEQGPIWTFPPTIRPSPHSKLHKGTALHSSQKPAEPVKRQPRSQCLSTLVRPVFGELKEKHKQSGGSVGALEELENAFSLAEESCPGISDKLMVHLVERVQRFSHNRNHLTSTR
Chain of Cyclin-dependent kinase 9 (P50750 whole entry, the tested form may be a part): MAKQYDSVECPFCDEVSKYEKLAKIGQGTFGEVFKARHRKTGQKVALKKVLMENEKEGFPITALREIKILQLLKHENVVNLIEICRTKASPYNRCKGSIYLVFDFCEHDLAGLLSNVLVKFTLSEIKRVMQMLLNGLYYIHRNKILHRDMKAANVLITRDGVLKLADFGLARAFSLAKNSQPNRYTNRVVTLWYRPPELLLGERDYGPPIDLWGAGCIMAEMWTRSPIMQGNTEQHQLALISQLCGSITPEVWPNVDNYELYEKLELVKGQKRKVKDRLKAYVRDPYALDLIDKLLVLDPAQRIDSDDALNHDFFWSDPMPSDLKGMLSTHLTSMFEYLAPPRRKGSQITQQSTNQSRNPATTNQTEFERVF
Chain of Serine/threonine-protein kinase DCLK2 (Homo sapiens) (Q8N568 whole entry, the tested form may be a part): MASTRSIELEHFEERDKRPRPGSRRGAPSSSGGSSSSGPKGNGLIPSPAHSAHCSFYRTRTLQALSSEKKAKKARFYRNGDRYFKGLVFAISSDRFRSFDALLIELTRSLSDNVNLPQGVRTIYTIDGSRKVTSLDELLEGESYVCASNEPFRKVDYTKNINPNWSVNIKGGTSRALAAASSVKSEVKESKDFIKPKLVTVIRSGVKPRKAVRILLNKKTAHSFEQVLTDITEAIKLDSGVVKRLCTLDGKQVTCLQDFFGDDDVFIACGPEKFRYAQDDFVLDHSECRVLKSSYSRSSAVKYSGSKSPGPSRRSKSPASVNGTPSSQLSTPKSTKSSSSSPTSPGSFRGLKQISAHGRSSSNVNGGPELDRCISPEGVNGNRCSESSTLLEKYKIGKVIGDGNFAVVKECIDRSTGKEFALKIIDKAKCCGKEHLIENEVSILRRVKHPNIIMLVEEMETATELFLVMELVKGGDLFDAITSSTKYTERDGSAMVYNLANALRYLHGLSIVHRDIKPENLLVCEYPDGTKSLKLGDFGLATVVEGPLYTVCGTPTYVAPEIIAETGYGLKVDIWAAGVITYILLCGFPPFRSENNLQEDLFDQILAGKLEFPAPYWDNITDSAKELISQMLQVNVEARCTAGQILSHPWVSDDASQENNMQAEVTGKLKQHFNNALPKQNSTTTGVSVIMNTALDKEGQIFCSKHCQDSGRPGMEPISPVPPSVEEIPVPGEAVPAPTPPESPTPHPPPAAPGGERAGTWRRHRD
Chain of Serine/threonine-protein kinase TAO2 (Homo sapiens) (Q9UL54 whole entry, the tested form may be a part): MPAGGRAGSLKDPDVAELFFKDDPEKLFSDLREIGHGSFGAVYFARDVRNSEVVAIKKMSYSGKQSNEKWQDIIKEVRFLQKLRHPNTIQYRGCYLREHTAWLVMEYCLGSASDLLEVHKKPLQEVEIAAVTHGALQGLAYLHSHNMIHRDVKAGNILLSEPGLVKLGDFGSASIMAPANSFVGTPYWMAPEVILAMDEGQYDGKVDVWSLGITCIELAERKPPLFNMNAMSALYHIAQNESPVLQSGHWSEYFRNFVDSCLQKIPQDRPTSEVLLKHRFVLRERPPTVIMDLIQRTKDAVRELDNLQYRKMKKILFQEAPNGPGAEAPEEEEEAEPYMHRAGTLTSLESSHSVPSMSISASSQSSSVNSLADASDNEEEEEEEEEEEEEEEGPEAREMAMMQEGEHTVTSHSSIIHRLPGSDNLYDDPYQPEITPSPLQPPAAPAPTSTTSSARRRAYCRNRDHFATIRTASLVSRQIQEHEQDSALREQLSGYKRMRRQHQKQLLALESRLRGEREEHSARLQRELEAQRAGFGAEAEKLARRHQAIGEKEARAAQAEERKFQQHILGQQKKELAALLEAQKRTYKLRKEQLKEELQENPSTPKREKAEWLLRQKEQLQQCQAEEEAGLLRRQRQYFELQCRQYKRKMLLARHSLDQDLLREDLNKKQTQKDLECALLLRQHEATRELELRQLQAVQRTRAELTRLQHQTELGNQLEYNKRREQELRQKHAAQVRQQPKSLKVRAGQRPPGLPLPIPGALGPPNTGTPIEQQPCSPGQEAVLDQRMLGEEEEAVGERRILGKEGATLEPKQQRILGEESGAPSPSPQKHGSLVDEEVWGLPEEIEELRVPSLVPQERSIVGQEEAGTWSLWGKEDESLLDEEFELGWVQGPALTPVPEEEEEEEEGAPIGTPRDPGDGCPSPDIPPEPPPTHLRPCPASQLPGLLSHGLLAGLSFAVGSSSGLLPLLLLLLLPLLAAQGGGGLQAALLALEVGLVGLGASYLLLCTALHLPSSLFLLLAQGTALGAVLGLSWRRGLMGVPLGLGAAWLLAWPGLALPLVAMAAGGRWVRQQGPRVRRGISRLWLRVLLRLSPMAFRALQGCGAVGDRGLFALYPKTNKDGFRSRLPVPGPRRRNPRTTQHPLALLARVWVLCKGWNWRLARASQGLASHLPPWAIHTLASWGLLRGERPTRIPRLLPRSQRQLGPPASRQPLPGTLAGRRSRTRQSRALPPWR
Chain of Cyclin-dependent kinase 7 (Homo sapiens) (P50613 whole entry): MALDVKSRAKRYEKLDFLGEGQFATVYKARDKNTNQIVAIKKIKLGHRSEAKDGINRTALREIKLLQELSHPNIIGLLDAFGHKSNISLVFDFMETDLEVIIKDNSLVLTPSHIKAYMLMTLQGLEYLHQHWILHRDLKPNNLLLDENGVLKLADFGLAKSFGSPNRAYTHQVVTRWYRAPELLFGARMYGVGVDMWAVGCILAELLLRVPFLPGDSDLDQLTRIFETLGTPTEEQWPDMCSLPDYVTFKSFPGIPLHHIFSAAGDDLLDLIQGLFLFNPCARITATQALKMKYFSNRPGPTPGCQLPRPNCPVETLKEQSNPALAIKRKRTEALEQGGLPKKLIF

Q: `COCCN[C@H]1CC[C@H](Nc2cc(-c3csc(NCC4(C#N)CCOCC4)n3)c(Cl)cn2)CC1` was tested. Which inhibition [1] did it give?
A: inactive

Q: And the Activity (MV4-11 [2])?
A: inactive

Q: And the Activity [3]?
A: 86%

Q: And the Activity [4]?
A: 0.9%

Q: And the Activity [5]?
A: 96%

Q: And the Activity [6]?
A: 97%

Q: And the Activity [7]?
A: 76%

Q: What about the Activity [8] of the same compound?
A: 68%

Q: And the Activity [9]?
A: 83%

Q: And the Activity [10]?
A: 99%

Q: What about the Activity [11] of the same compound?
A: 100%

Q: And the Activity [12]?
A: 96%

Q: And the Activity [13]?
A: 95%

Q: And the Activity [14]?
A: 59%

Q: And the Activity [15]?
A: 91%

Q: And the Activity [16]?
A: 60%

Q: What about the Activity [17] of the same compound?
A: 92%

Q: And the Activity [18]?
A: 72%

Q: What about the Ratio IC50 (Homo sapiens) of the same compound?
A: > 1000

Q: And the Activity (MV4-11 [19])?
A: Active
